Source: PubChem
Most compounds without a hit are left out; they make up all but 4.1% or so of the library.
MC4R antag cAMP = blocks human MC4R cAMP signaling; P32245; AID 540295; inhibition, % at 6.5 µM; MC4R-expressing cells, MTII-stimulated cAMP, LANCE TR-FRET; hit rate 0.48% among 360,000;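 active = inhibition above its plate's cutoff, the mean of tested wells on that plate plus 3 SD, cut at about 29% in these data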;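 also: 0% = Melanotan II alone and 100% = Melanotan II plus saturating MCL0020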
Target sequence (P32245 whole entry, looked up): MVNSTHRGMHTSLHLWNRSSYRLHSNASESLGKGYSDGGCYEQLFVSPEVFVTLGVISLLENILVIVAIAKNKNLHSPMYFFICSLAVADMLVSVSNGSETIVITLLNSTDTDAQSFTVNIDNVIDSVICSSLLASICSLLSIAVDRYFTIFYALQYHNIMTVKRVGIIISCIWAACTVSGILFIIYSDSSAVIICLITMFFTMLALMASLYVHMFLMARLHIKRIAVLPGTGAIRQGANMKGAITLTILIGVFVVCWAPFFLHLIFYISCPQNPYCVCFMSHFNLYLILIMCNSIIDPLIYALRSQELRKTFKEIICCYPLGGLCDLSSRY
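System: U2OS-MC4R stable cell line; Technique: Eu-cAMP/anti-cAMP TR-FRET, emission 671 nm; Repeats: single well per compound; Also added: Melanotan II; Dosing: one concentration, 6.5 µM nominal; Schedule: 30-min compound, 1-h challenge, 1-h detection, room temperature.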
MC4R barr agon = activates human MC4R beta-arrestin recruitment | P32245 | hit rate 0.98% among 360,000 | AID 540308 | activation, % at 8.9 µM | U2OS MC4R beta-arrestin complementation, luminescence; percent of melanotan II response, DMSO zero;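 active = activation above a per-plate cutoff, the mean activation of sample wells on that plate plus 3 SD, cut at about 8% in these data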
MPTP inh = inhibitors of mitochondrial permeability transition pore; isolated mouse mitochondria, Ca2+ swelling absorbance, 30 min; inhibition, % at 10 µM; hit rate 1.4% among 360,000;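 active = inhibition of 50% or more, scaled per plate between neutral and stimulator controls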;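 also: 0% = DMSO wells given calcium and 100% = 1 mM EGTA wells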
SMARCA2 activ = increases SMARCA2 function in MMTV reporter cells; MG213 cells, MMTV-luciferase reporter, dexamethasone, overnight; activation, % at 9.1 µM; hit rate 1% among 370,000; AID 652017; in the data active = activation above about 7.8%;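 also: 0% = vehicle wells and 100% = reference activator wells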
ATG4B inhibitor = ATG4B (human) cysteine protease inhibition; Q9Y4P1; ATG4B cleavage of LC3-PLA2, NBD-HPC fluorescence, 1 h; inhibition, % at 8.33 µM; hit rate 0.51% among 340,000; AID 504462; in the data active = inhibition above about 40%
The depositor's hits bear a star; / = no result given.

SMILES	MC4R antag cAMP	MC4R barr agon	MPTP inh	SMARCA2 activ	ATG4B inhibitor
CSCCC(c1nnnn1Cc1ccccc1)N1CCC2(CC1)C(=O)NCN2c1ccccc1 (stereo not drawn)	/	/	-2	-4	/
N#CCCC#N	/	/	/	0	/
CC(=O)O[C@H]1[C@H]2O[C@]23[C@@H]2CC[C@]4(O)C[C@@H](O)CC[C@]4(C)C2CC[C@]3(C)[C@H]1c1ccc(=O)oc1 (stereo partly drawn)	4	24*	1	/	-1
CCn1nc(-c2ccccc2)nc2c(=O)n(C)c(=O)nc1-2	-44	0	3	/	80*
C[C@H]1CC[C@@H]2[C@@H](C)[C@H]3[C@H](C[C@H]4[C@@H]5CC=C6C[C@@H](O[C@@H]7O[C@H](CO)[C@H](O)[C@H](O[C@@H]8O[C@H](CO)[C@@H](O)[C@H](O)[C@H]8O)[C@H]7O[C@@H]7O[C@@H](C)[C@H](O)[C@@H](O)[C@H]7O)CC[C@]6(C)[C@H]5CC[C@]34C)N2C1	3	0	-2	-2	-12
CN(C(=O)Oc1ccc(C(=O)c2ccc(Cl)cc2)cc1)c1ccccc1	12	3	-1	1	15
CC12CCC(O)CC1CCC1C2CCC2(C)C(C3=CC(=O)OC3)C(O)CC12O (stereo not drawn)	2	13*	0	6	5
CC(C)C[C@H]1N=C(c2ccccc2)c2ccccc2N(CC(=O)NC(C)(C)C)C1=O	/	/	/	-4	/
O=C1NC(=O)C(=Cc2ccc(-c3ccc(S(=O)(=O)N4CCOCC4)cc3)o2)C(=O)N1	36*	-2	-2	0	6
COc1ccc(OC)c(N2C(=O)/C(=C/c3ccco3)C(=O)NC2=S)c1	/	/	/	/	87*
C=C1C(=O)O[C@H]2C[C@@H](C)[C@@H]3C=CC(=O)[C@@]3(C)C[C@H]12	/	/	/	-8	9
CN1C[C@H](O)[C@H]2C[C@@H]1c1ccccc1O2	/	/	/	-2	/
C[C@]12CC[C@H]3C(CCC4(O)CC(O)CC[C@]34C=O)C1=CC[C@H]2c1ccc(=O)oc1 (stereo partly drawn)	4	21*	0	2	-8
C[C@@H]1O[C@@H](O[C@H]2C[C@@H](O)[C@]3(CO)[C@@H]4C(CC[C@]3(O)C2)[C@@]2(O)CC[C@H](C3COC(=O)C3)[C@@]2(C)C[C@H]4O)[C@H](O)[C@H](O)[C@H]1O (stereo partly drawn)	-4	28*	0	3	3
N#CCC[C@@H]1CC[C@]2(CCCN(Cc3ccccn3)C2)O1	/	/	/	0	/
COc1ccc(/C=C2\C(=O)NC(=S)N(C)C2=O)cc1C	3	-2	-3	-1	56*
CC[C@H](C)/C=C(C)/C=C/C1=CC2=C(Cl)C(=O)[C@@](C)(OC(C)=O)C(=O)C2=CO1	/	/	1	/	67*
CC(=O)OC1CC(OC2C(O)CC(OC3C(O)CC(OC4CCC5(C)C(CCC6C5CC(O)C5(C)C(C7=CC(=O)OC7)CCC65O)C4)OC3C)OC2C)OC(C)C1OC1OC(CO)C(O)C(O)C1O (stereo not drawn)	2	24*	1	-12	-4
O=C1NC(=S)N(c2ccc(F)cc2)C(=O)/C1=C\c1ccoc1	-7	-1	1	/	85*
C[C@]12CC[C@H](O)C[C@H]1CC[C@@H]1[C@@H]2C[C@@H](O)[C@]2(C)[C@@H](C3=CC(=O)OC3)CC[C@]12O	2	24*	-1	-10	1
CC12CCC(O)CC1CCC1C2CCC2(C)C(C3=CC(=O)OC3)CCC12O (stereo not drawn)	0	28*	-1	-9	3
COC1C(O)C(C)OC(OC2CCC3(C)C(CCC4C3C(O)CC3(C)C(C5=CC(=O)OC5)CCC43O)C2)C1O (stereo not drawn)	3	18*	3	-11	2
CC(C)C(C(=O)NC(C)(C)C)N1C(=O)CN=C(c2ccccc2)c2ccccc21 (stereo not drawn)	/	/	/	0	/
O=C1NCN(c2ccccc2)C12CCN(C(c1cccc3ccccc13)c1nnnn1C1CCCCC1)CC2 (stereo not drawn)	/	/	0	-3	/
O=C(NCCN1CCC2(CC1)C(=O)NCN2c1ccccc1)c1ccc2ccccc2c1	/	/	/	4	/
CC12CC[C@H]3[C@@H](CCC4(O)C[C@H](O)CCC34/C=N/NC(=O)Cc3ccccc3)C1(O)CCC2C1=CC(=O)OC1 (stereo partly drawn)	-4	1	0	4	-15
